Screening results from PubChem BioAssay.
Sampled rows, rich in hits. Any-hit rate of the full collection: about 4.6%.
RAM network inh – inhibitors of the yeast RAM network; S. cerevisiae dse1pr::URA3 reporter, 5-FOA growth OD615, 2 d; analog-sensitive cbk1-as2 kinase mutant strain; inhibition, % at 50 µM; actives 1.8% (n = 190,000);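 active = inhibition above a set limit, 3 SD over mean compound inhibition, cut at about 8.4% in these data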;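 note: 0% = DMSO-only wells with no growth and 100% = 10 µM 1-NA-PP1 full growth; inhibition rescues growth on 5-FOA so higher OD means more RAM inhibition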
Hck-Nef inh – inhibitors of human Hck kinase activated by Nef; Recombinant Hck-YEEI plus Nef, Z-Lyte FRET kinase assay; inhibition, % at 20 µM; actives 0.68% (n = 220,000); AID 463187;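 active = Hck-Nef kinase inhibition above about 50%, limit read from the data; inactive = inhibition below that limit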;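 note: 0% = DMSO with Hck plus Nef and 100% = Hck alone without Nef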
Target sequence (P08631 whole entry, looked up): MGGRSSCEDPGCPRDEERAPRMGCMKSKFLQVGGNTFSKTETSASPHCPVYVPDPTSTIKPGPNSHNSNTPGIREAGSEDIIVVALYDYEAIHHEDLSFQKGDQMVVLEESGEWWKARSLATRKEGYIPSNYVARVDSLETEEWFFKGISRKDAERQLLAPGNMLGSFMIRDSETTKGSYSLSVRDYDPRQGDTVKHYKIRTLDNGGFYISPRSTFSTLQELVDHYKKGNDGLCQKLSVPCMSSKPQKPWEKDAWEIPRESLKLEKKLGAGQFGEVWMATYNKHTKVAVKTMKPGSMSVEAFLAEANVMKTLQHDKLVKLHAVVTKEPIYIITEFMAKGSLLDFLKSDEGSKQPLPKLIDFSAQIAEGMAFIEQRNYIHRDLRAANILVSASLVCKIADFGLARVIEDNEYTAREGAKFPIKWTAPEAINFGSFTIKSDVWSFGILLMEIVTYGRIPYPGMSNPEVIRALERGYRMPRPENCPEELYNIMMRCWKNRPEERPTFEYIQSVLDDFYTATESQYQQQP
WT yeast gro inh – growth inhibition of WT yeast, mitochondrial fusion screen; mitochondrial fusion phenotypic screen, WT strain; inhibition, % at 10 µM; actives 2.1% (n = 190,000); AID 1362; in the data active = inhibition above about 58%; tested in S. cerevisiae
Biofilm kill mix – mixture kills Candida albicans biofilm cells; C. albicans biofilm persisters + clotrimazole, fluorescence viability; primary screen in compound mixtures of four per well; AID 1242; actives 0.02% (n = 120,000); inhibition, % at 7.6 µM;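 active = inhibition above 30.3% in the primary screen of four-compound pools, then above 30% when the compound was retested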;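 note: compounds exposed to preformed 24 h biofilms for 48 h; 0% = untreated biofilm control and 100% = clotrimazole plus chlorhexidine kill blank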
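Test system: C. albicans CAF4-2 wild-type biofilms; buffer or medium: RPMI/MOPS medium, pH 7.0; schedule: 24 h biofilm formation, then 48 h compound exposure, 37 °C; detection: Alamar Blue fluorescence; measure: percent inhibition of biofilm viability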
NCF1 inh – inhibitors of human p47phox binding | P14598 | p47phox/p22phox peptide binding, fluorescence polarization, 2 h | inhibition, % at 24.7 µM | actives 0.53% (n = 220,000) | AID 1274;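 active = inhibition above about 30%, limit read from the data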;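 note: 0% = p47phox with labelled peptide and 100% = labelled peptide alone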
Arbovirus anti – blocks arbovirus infection; inhibition, % at 10 µM; arbovirus infection cell-based antiviral screen; actives 0.37% (n = 200,000); in the data active = inhibition above about 30%
RAM efflux-def – restores 5-FOA growth of efflux-deficient yeast. 1,200 tested, under 10 active. shares compounds with RAM network inh. max inhibition, %. S. cerevisiae efflux-deficient reporter strain, 5-FOA growth OD615, 2 days. AID 1305; call rule not given here;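 note: plate controls were vehicle for no effect and reference inhibitor for full effect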
An asterisk follows results filed as active; x = no result given.

SMILES	RAM network inh	Hck-Nef inh	WT yeast gro inh	Biofilm kill mix	NCF1 inh	Arbovirus anti	RAM efflux-def
S=C(NCCC(c1ccccc1)c1ccccc1)Nc1ccccc1Cl	15*	0	2	x	-22	-25	3
Nc1nc(SCC(=O)c2c(N)n(Cc3ccccc3)c(=O)[nH]c2=O)n[nH]1	x	23	x	15	-17	x	x
CCCOc1ccc(CC(=O)NNC(=S)Nc2ccccc2)cc1Br	15*	2	44	10	-15	1	2
C/C(=N\N=C(/N)SC1CC(=O)N(c2ccccc2)C1=O)c1cccs1 (centres undefined)	5	1	22	x	-10	17	x
CCC(C)NC(=O)c1ccccc1NC(=O)c1ccc(CSc2ccccc2)cc1 (centres undefined)	20*	2	22	19	-13	4	6
COc1ccc(-c2csc(Nc3ccccc3)[n+]2Cc2ccccc2)cc1	2	17	21	9	-6	9	x
CCOC(=O)c1sc(NC(=O)CCCn2nc([N+](=O)[O-])cc2C)c(C(=O)OCC)c1C	13*	3	-30	-13	2	7	2
CCO[C@H]1OC(C(=O)N2CCN(C)CC2)=C[C@@H](C2CC2)[C@@H]1CCCO	1	-9	3	11	-2	-1	x
COc1ccc(OC)c(NC(=O)CSCc2cnn(-c3ccccc3)c2-n2cccc2)c1	16*	3	27	x	-40	-8	3
O=C(N/C(=C/c1ccc(Cl)cc1)C(=O)N1CCCC1)c1ccccc1	x	13	x	14	-7	x	x
Nc1ccc(-c2nc3ccccc3[nH]2)cc1	5	1	5	x	-5	1	x
O=C(O)CCN1C(=O)/C(=C/c2cn(-c3ccccc3)nc2-c2cccs2)SC1=S	12*	40	-5	-4	-95	-12	2
C=CCn1c(=O)c(C(=O)Nc2ccccc2C(=O)OCC)c(O)c2ccccc21	14*	1	-2	x	-5	-15	2
Cc1ccc(S(=O)(=O)N2CCN(C(=O)C3COc4ccccc4O3)CC2)cc1C (centres undefined)	17*	-1	-2	x	-19	5	3
O=C(Cn1cc(C(=O)c2ccco2)c2ccccc21)NC1CCCCC1	12*	4	2	17	-6	10	3
Clc1ccc(OCc2cnc(Cl)s2)cc1	1	1	10	x	1	-7	x
COc1ccc(-c2ccc(-c3noc(-c4ccccc4C)n3)c(OC)n2)cc1	16*	2	2	x	-129	-6	4
O=C(N/N=C1\CC2CC=CC12)c1ccc(COc2ccccc2)cc1 (centres undefined)	0	4	-2	9	-7	-16	x
O=C(NCc1ccccc1)C1=C[C@H](c2ccc(C(F)(F)F)cc2)C[C@H](OCc2ccc(CO)cc2)O1	12*	-17	34	11	-27	-12	4
N#Cc1ccc(CSc2nnc(-c3c[nH]c4ccccc34)n2-c2ccccc2)cc1	12*	24	-11	17	2	11	2
CCCCCCCCNC(=O)/C(C#N)=C/c1ccc(SC)cc1	12*	8	-12	14	-11	4	3
N=C1/C(=C\c2ccc(-c3cc(Cl)cc(Cl)c3)o2)C(=O)N=C2SC=C(c3ccccc3)N12	3	5	-2	17	-32	-9	x
COc1ccc(-c2ccc(-c3noc(-c4cccc(OC)c4)n3)c(OC)n2)cc1	15*	10	-4	x	x	-4	3
CCCCNC(C(=O)Nc1cccc(S(=O)(=O)N2CCOCC2)c1)c1ccccc1 (centres undefined)	1	15	5	16	-9	-7	x
CCOC(=O)C1(CCOc2ccccc2)CCN(C(=O)c2ccc(-n3cccn3)cc2)CC1	19*	4	43	13	-5	-18	1
SMILES	RAM network inh	Hck-Nef inh	WT yeast gro inh	Biofilm kill mix	NCF1 inh	Arbovirus anti	RAM efflux-def
Cc1c(NC(=O)C(C)Sc2ncnc3ccccc23)c(=O)n(-c2ccccc2)n1C (centres undefined)	1	23	1	16	-2	4	x
c1ccc(OCCn2cnc3ccccc32)cc1	2	12	10	x	-9	8	x
CCn1c(-c2ccco2)n[nH]c1=S	-1	-2	-3	x	-7	2	x
O=C(O)CC1SC(=Nc2ccccc2)N(c2ccccc2)C1=O (centres undefined)	1	-8	6	x	0	16	x
COc1ccc(C(=O)/C=C/c2ccc(OC)c(COc3ccccc3F)c2)cc1	19*	2	5	16	-4	8	5
Cc1ccccc1OCC(=O)Nc1ccccc1N1CCOCC1	0	1	17	x	-3	-3	x
CN=C1SC(CC(=O)Nc2c(C)cccc2C)C(=O)N1/N=C/c1cccs1 (centres undefined)	2	1	5	11	-4	-11	x
CC(C)CN1C(=O)c2ccc(NC(=O)Cc3ccccc3)cc2C1=O	5	-2	-6	8	-6	3	x
CN(CC(=O)Nc1cccc2ccccc12)c1ccc(S(=O)(=O)N2CCOCC2)cn1	6	-12	6	x	-8	8	x
Cc1ccc(C(=O)C(OC(=O)COc2ccccc2C)c2ccccc2)cc1 (centres undefined)	14*	-1	6	x	7	-1	4
COc1ccc(/C=C/C(=O)c2ccc(Cl)cc2)c(OC)c1	12*	1	11	x	0	8	4
CC(=O)C(N=Nc1ccccc1)(Sc1nnc(-c2ccccc2)n1-c1ccccc1)C(C)=O	12*	-1	79*	x	-15	-22	3
C=CCN(CC=C)S(=O)(=O)c1ccc(NC(=O)COc2ccccc2OC)cc1	15*	9	7	8	-13	-6	2
CCCCn1c(O)c(/C=C/C=C/C=Nc2ccccc2)sc1=S	13*	45	-1	10	-21	-1	6
CCCCOc1ccc(CNn2c(C)nc3ccccc3c2=O)cc1	15*	2	25	x	-16	-4	2
COc1cccc(CSc2nc3ccccc3cc2C=O)c1	12*	0	13	x	-9	-4	6
CCN=c1scc(-c2cccs2)n1/N=C/c1cc(OC)ccc1O	12*	-2	47	14	-5	3	2
O=C(/C(=N/N=C/c1ccc(O)c(O)c1O)c1ccccc1)c1ccccc1	17*	2	3	20	-40	-24	1
C=CCOC(=O)C1=C[C@@H](c2csc3ccccc23)C[C@@H](OCc2ccc(CO)cc2)O1	14*	-7	39	15	-16	0	3
Cc1[nH]nc(N)c1N=Nc1ccc(Br)cc1	-1	17	55	-32	-16	-23	x
